Compound activity deposited in PubChem by Johns Hopkins Ion Channel Center.
RGS4 block: human RGS4 inhibition | P49798 | HEK293 M3R/RGS4 inducible, Fluo-4 calcium flux; hits give high values; triggered by carbachol at its EC20 | B-score at 10 µM | actives 0.45% (n = 310,000) | AID 463165;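 active = B-score, a plate-corrected calcium signal, over three deviations above library mean, with baseline fluorescence within five deviations of library mean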;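 note: RGS4 expression induced by doxycycline in cells with stable M3 receptor; B-score is computed from the integrated fluorescence ratio over baseline after carbachol; higher B-score means a larger calcium signal and so more RGS4 inhibition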
Target sequence (P49798 whole entry, looked up): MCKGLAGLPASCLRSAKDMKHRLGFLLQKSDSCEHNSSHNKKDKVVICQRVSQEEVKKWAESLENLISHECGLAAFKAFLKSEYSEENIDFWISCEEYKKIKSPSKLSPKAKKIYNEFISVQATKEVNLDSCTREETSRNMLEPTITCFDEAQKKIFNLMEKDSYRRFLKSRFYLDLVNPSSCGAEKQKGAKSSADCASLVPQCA
RGS4 act: potentiators or activators of RGS4. HEK293 M3R/inducible RGS4, carbachol calcium flux Fluo4; hits give low values. B-score at 10 µM. actives 0.92% (n = 310,000). AID 463111;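 active = B-score of the integrated calcium signal more than 4 SD below the library mean, with starting fluorescence not abnormally high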;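 note: negative B-score means reduced calcium response which marks RGS4 activation or potentiation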
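Detection: kinetic calcium fluorescence imaging with Fluo4-AM dye, 2 µM / Material: HEK293 cells with stable M3R and inducible RGS4 / Schedule: recording 10 s baseline at 1 Hz, 100 s post-agonist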
MrgX1 ag: agonists of human MrgX1 receptor. actives 0.44% (n = 310,000). B-score at 10 µM. Q96LB2. MrgX1-HEK293 cells, Fluo-4 calcium fluorescence, agonist mode; hits give high values;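 active = calcium response B-score plate-corrected fluorescence ratio at least 3 library SD, with starting fluorescence B-score inside 5 SD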
Target sequence (Q96LB2 whole entry, looked up): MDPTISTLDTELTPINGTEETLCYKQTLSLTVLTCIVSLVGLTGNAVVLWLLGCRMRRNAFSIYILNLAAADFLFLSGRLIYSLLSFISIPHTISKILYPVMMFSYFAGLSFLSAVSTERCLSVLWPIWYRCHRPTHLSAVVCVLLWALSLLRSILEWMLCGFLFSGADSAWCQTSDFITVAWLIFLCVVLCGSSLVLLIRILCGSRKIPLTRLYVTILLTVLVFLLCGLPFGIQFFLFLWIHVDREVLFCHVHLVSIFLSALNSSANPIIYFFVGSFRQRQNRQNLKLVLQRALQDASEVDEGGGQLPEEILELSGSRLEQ
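Material: MrgX1-expressing HEK293 cells / Dosing: compound as first of three additions / Incubation: overnight seeding, then 1 h dark dye loading / Signal: Fluo-4 NW calcium fluorescence / Evaluation: B-scored fluorescence response ratio / Benchmarks: positive and negative control wells on each plate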
MrgX1 allo act: allosterically activates human MrgX1 receptor signaling; Q96LB2; MrgX1-HEK293, Fluo-4 calcium flux, FDSS; hits give high values; B-score at 10 µM; actives 0.63% (n = 310,000); AID 588675;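 active = plate-corrected calcium response at least 3 library SD above typical, normal starting fluorescence, not activating the receptor alone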;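 note: compound read alongside a low EC10 to EC30 dose of BAM8-22 agonist; peak minus trough fluorescence over baseline measured at the second addition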
MrgX1 antag: antagonists of human MrgX1 receptor; Q96LB2; MRGX1-HEK293 calcium flux, Fluo-4, BAM8-22 antagonism; hits give low values; B-score at 10 µM; actives 1.3% (n = 310,000); AID 588676;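 active = calcium-response B-score plate-corrected more than 3 library SD below zero, starting fluorescence within 5 deviations, no agonist response on first addition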;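 note: peak minus trough fluorescence over baseline after final BAM8-22 challenge near maximal dose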
RGS4 act valid: RGS4 activation, validation assay. inhibition, % at 10 µM. HEK293 M3R/RGS4 inducible, carbachol calcium flux Fluo4. actives 89% (n = 1,100). shares compounds with RGS4 act;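 active = inhibition above 3 SD of the buffer control wells, cut at about 41% in these data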;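 note: signal is the integrated peak-minus-minimum Fluo4 fluorescence over baseline ratio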
RGS4 act ctr: counter-screen for RGS4 activators: effect in non-induced cells; shares compounds with RGS4 act; HEK293 M3R non-induced RGS4, Fluo4 calcium flux; after carbachol challenge at its EC90; inhibition, % at 10 µM; actives 82% (n = 1,100); AID 602283;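 active = inhibition exceeding 3 SD of buffer-only control wells, cut at about 26% in these data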;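 note: percent drop in integrated peak-minus-baseline over baseline Fluo4 ratio after carbachol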
* hit, by the source's call; i = inactive; x = not tested or not shown. Hits are enriched below; roughly 3.5% of the tested compounds scored in any of these assays.

SMILES	RGS4 block	RGS4 act	MrgX1 ag	MrgX1 allo act	MrgX1 antag	RGS4 act valid	RGS4 act ctr
COc1ccc(C2(CNC(=O)Cc3ccccc3)CCCC2)cc1OC	i	-7.97*	i	i	i	0.0	0.0
COc1ccc(C(=O)Nc2ccnn2C2CCN(Cc3cnn(C)c3)CC2)cc1	i	i	i	i	i	x	x
COc1ccc(-c2csc3ncnc(N4CCN(Cc5ccccc5)CC4)c23)cc1	i	-7.72*	i	i	i	0.0	0.0
CN1CCCC(CC2Oc3ccccc3Sc3ccccc32)C1 (configuration not stated)	i	-9.11*	i	i	i	93.0*	91.8*
CCN1CCN(C(=O)c2ccc3nc(-c4ccccc4)c(-c4ccccc4)nc3c2)CC1	i	-9.44*	i	i	i	73.0*	83.8*
CC(=O)NC(=O)c1cnn(-c2ccccc2)c1N	i	-8.83*	i	i	i	0.0	0.0
COCCC(=O)Nc1c(-c2ccccc2)c2cc(Br)ccc2[nH]c1=O	i	i	i	i	i	x	x
CCOc1ccc(C(=O)/C=C/Nc2ccc(S(=O)(=O)Nc3onc(C)c3C)cc2)cc1	i	i	i	i	i	x	x
COc1ccccc1NC(=O)CSc1nnnn1-c1ccc(C(=O)O)cc1	i	i	i	i	i	x	x
CCc1ccc(NC(=O)CS(=O)CC(=O)NCC2OCCc3ccccc32)cc1 (configuration not stated)	i	i	i	i	i	x	x
Cc1cc(NS(=O)(=O)c2c(C)c(C)cc(C)c2C)no1	i	i	i	i	i	x	x
CC(C)CN(C(=O)COC(=O)/C=C/c1cccs1)c1c(N)n(Cc2ccccc2)c(=O)[nH]c1=O	i	i	i	i	i	x	x
COC(=O)c1cc2ccsc2n1Cc1nc(-c2ccc(OC)cc2)oc1C	i	-11.2*	i	i	i	92.5*	79.3*
Cc1ccc(C2=NN(C(=O)CCl)C(c3ccco3)C2)o1 (configuration not stated)	i	i	x	x	x	x	x
CCOC(=O)c1sc(NC(=O)c2cccs2)cc1C	i	i	i	i	i	x	x
N#CC1(NC(=O)COC(=O)c2nccnc2N)CCCCC1	i	i	i	i	i	x	x
Cc1nc2nc(SCC(=O)NCCCN3CCCC3)nn2c(C)c1Cc1ccccc1Cl	i	-8.25*	i	i	i	77.5*	42.3*
O=C(Nc1ccc(Cl)cc1)NC1CCCC1Cc1ccco1 (configuration not stated)	i	i	i	i	i	x	x
COc1ccc(CN2CCc3ccc(NC(=O)CCc4ccccc4OC)cc3C2)c(O)c1	i	-9.28*	i	i	i	90.5*	71.3*
C=CCN1C(=O)/C(=C2\SC(N3CCOCC3)=NC2=O)c2cc(Br)ccc21	i	-8.63*	i	i	i	86.0*	62.8*
CC(C)(C)c1ccccc1OCC(=O)Nc1ccccc1C(=O)NCc1cccnc1	i	-11.1*	i	i	i	87.5*	59.3*
COc1ccc(/C=C/CN2CCCC(CCC(=O)NCc3ccc(F)c(F)c3)C2)cc1 (configuration not stated)	i	-7.82*	i	i	i	91.5*	87.3*
C#CCOCCOCCOCCNc1nc(N2CCN(C(=O)CCCCCCCCCCNC(=O)[C@H](CO)n3cc(CCCSC)nn3)CC2)nc(N2CCN(C(=O)CCCCCCCCCCNC(=O)[C@H](CCCN=C(N)N)n3cc(C[C@@H](C)CC)nn3)CC2)n1	x	x	i	i	i	x	x
Cc1ccc(N(Cc2ccc([N+](=O)[O-])cc2)C(=O)c2ccco2)cc1C	i	-11.1*	i	i	i	88.0*	40.3*
O=C(NC(Nc1nc2ccc([N+](=O)[O-])cc2s1)(C(F)(F)F)C(F)(F)F)c1cccnc1	i	i	i	i	i	x	x
SMILES	RGS4 block	RGS4 act	MrgX1 ag	MrgX1 allo act	MrgX1 antag	RGS4 act valid	RGS4 act ctr
CCCN1CCN(CCCNC(=O)Cn2nc(C)n3c(cc4cc(OC)ccc43)c2=O)CC1	i	i	i	i	i	x	x
Cc1ccc(C(=O)c2cnc3ccccc3c2-c2ccccc2)cc1	i	-8.33*	i	i	i	77.5*	57.8*
N#CC1=C(SCC(=O)NC2CC2)NC(=O)C(C#N)C12CCCCC2 (configuration not stated)	i	i	i	i	i	x	x
Cc1ccc(OCCCC(=O)NC2CCCCC2)cc1	i	i	i	i	i	x	x
COc1cccc(OCc2cc(C(=O)N3CCN(C)C(c4ccccc4)C3)no2)c1 (configuration not stated)	i	i	i	i	i	x	x
CN(C)CCCOC(=O)C1c2ccccc2Oc2ccccc21	i	-8.46*	i	i	i	92.0*	90.8*
O=C(O)COc1ccc(/C=N/n2c(COc3ccccc3)nc3ccccc3c2=O)cc1	i	i	i	i	i	x	x
CCOC(=O)N1CCN(C(=O)CN(C)S(=O)(=O)c2ccc(Cl)cc2)CC1	i	i	i	i	i	x	x
CCOC(=O)CN1C(=O)C2(OCCCO2)c2cc(Br)ccc21	i	i	i	i	i	x	x
Clc1ccc(Nc2ccc(NCc3ccccc3)nn2)cc1	i	-7.57*	i	i	i	0.0	0.0
COc1ccc2c(c1)C=C([C@@H]1C[C@H]3CN(c4ccccc4)C(=O)[C@]34CCCN14)CO2	i	-10.3*	i	i	i	69.5*	83.8*
Cc1onc(-c2ccccc2)c1C(=O)Nc1ccccc1NC(=O)c1c(-c2ccccc2)noc1C	i	i	i	i	i	x	x
CC1CC(C)(C)N(C(=O)CSc2ccc(-c3ccc(F)cc3)nn2)c2ccccc21 (configuration not stated)	i	-12.8*	i	i	i	93.5*	72.3*
